OXTR ag = human OXTR agonists, primary screen, fluorescence, CHO-OTR cells, Fluo-8 calcium; Oxytocin receptor (Homo sapiens), P30559; Fluo-8 calcium fluorescence; normalized: DMSO 0%, oxytocin 100%; activation, % at 3 µM; 320,000 tested, 0.32% active; AID 2435, 2010;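 active = activation above the mean of all tested compounds plus 3 SD, cutoff set per screening run, cut at about 20% in these data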;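 also: peak over basal fluorescence ratio from a 100 s FLIPR kinetic read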
OX1R antag-1 = antagonists of human orexin 1 receptor (OX1R) | Orexin/Hypocretin receptor type 1 (Homo sapiens), O43613 | OX1R-expressing cells, FRET antagonist read-out | inhibition, % at 6.6 µM | 330,000 tested, 1.8% active | AID 485270, 2010; in the data active = inhibition mostly above about 38%, no sharp cut-off; inactive = mostly below about 40%;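 also: 0% = agonist challenge alone and 100% = reference antagonist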
OX1R antag-2 = OX1R (HCRTR1) antagonists, primary screen, fluorescence, CHO/OX1R cells, Fluo-8 calcium, orexin A. Fluo-8 calcium fluorescence. inhibition, % at 5 µM. 330,000 tested, 0.43% active. AID 434989, 2010;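 active = inhibition above its plate's threshold, mean inhibition of all tested compounds on the plate plus 3 SD, cut at about 37% in these data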;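 also: 0% = orexin A challenge wells and 100% = SB-334867-A antagonist wells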
CHO parental Ca = ATP-evoked calcium signal inhibitors, parental CHO, primary screen, counter-screen for OX1R antagonist project, cell-based, fluorescence, Fluo-8 calcium dye | AID 463079, 2010 | inhibition, % at 5.6 µM | 330,000 tested, 0.63% active | parental CHO-K1, ATP-induced calcium, Fluo-8 fluorescence;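 active = inhibition above that plate's mean sample inhibition plus 3 SD, cut at about 26% in these data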;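 also: 0% = ATP-challenged DMSO wells and 100% = DMSO wells without ATP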
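Assay system: untransfected parental CHO cell line. Also added: ATP agonist challenge. Dosing: one dose, 5.6 µM nominal. Measured by: Fluo-8 fluorescence. Read-out: % inhibition. Benchmarks: ATP wells versus no-ATP DMSO wells. Repeats: no replicates.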
OXTR potentiator = human OXTR potentiators, primary screen, fluorescence, CHO-OTR cells, Fluo-8 calcium | Oxytocin receptor (Homo sapiens), P30559 | Fluo-8 calcium fluorescence, potentiator mode; 0% = oxytocin EC15, 100% = EC100 | activation, % at 3 µM | 320,000 tested, 0.061% active;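 active = activation above that plate's cutoff, the mean activation of tested compounds plus 3 SD, cut at about 6.6% in these data, passing the limit was not always enough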;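 also: 100% uses oxytocin at 75 nM as the full agonist control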
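Dosing: Single dose, 3.0 µM nominal final compound concentration | Material: Human OTR in CHO cells | Technique: Kinetic Fluo-8 calcium fluorescence | Benchmarks: EC15 oxytocin alone as 0%, 75 nM oxytocin as 100% | Probe or stimulus: Oxytocin at about EC15, sub-maximal agonist stimulus | Incubation: Compound 6 min at room temperature before oxytocin, 100 s read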
V1R ag counter = agonists of human V1a receptor, primary screen, counter-screen for OXTR agonist project, fluorescence, CHO-V1R cells; AID 2797, 2010; 320,000 tested, 0.25% active; activation, % at 3 µM; Fluo-8 calcium fluorescence, agonist mode; 0% DMSO, 100% 3 nM vasopressin;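 active = activation above the mean activation of all tested compounds plus 3 SD, per screening run, cut at about 20% in these data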;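 also: signal is peak over basal fluorescence ratio across a 100 second FLIPR read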
Target sequence (P37288 whole entry, looked up): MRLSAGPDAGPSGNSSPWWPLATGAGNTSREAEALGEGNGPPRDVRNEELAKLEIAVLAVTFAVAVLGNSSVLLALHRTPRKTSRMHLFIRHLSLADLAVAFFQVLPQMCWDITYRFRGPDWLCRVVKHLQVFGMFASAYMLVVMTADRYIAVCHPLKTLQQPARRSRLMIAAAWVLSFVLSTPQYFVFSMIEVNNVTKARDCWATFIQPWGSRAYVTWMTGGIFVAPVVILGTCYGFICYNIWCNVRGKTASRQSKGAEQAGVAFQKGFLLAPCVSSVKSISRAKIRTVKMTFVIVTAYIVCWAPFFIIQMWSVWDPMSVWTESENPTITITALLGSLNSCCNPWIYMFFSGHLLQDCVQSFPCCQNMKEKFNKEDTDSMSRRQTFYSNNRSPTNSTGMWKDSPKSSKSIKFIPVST
* hit, by the source's call. Shown are actives, neighbours in structure and some others; about 2.7% of the full set was active somewhere.

SMILES	OXTR ag	OX1R antag-1	OX1R antag-2	CHO parental Ca	OXTR potentiator	V1R ag counter
COc1cc(/C=C2\C(=O)ON=C2c2ccc(Cl)cc2)ccc1O	2	13	0	1	-2	1
COc1ccc(CCNC(=O)CNS(=O)(=O)c2ccc(Br)s2)cc1OC	1	10	-18	-10	1	0
Cc1nnc(SCc2nc3ccccc3[nH]2)s1	-1	-7	-2	-5	-15	0
CCOC(=O)c1sc(NC(=O)Nc2ccc(Cl)cc2)nc1C	12	67	43	43*	-22	11
COc1cccc(Nc2nnc(SCc3cc([N+](=O)[O-])cc4c3OCOC4)s2)c1	0	68*	-17	5	-10	0
CC(Oc1ccccc1)C(=O)OCC(=O)Nc1sccc1C(N)=O (stereo unspecified)	15	12	14	4	-13	9
COc1cccc(CN(C(=O)c2ccccc2Cl)C2CCS(=O)(=O)C2)c1 (stereo unspecified)	0	3	-22	-5	-4	1
O=S(=O)(c1ccccc1)c1ccc(N2CCCCCC2)cc1	-1	24	-17	37*	-18	2
CC(=O)Nc1ccc(OCC(O)Cn2c3ccccc3c3ccccc32)cc1 (stereo unspecified)	17	12	5	-4	-16	20
Cc1ccc(NC(=O)c2ccc([N+](=O)[O-])o2)cc1C	-2	37	-4	-7	-10	0
CC(=O)Nc1ccc(/C=N/N2C(=O)NC(C)(c3ccc(OC(F)F)cc3)C2=O)cc1 (stereo unspecified)	55*	-10	53*	36*	-19	39*
O=C(N/N=C/c1cc([N+](=O)[O-])ccc1Cl)c1ccc2nc[nH]c2c1	2	62*	-3	4	-4	1
O=C(Nc1cccc(NC(=O)c2sc3ccccc3c2Cl)c1)c1ccco1	-1	76*	-6	-22	0	-1
CS(=O)(=O)C1=NSC2=NC(=O)/C(=C\c3ccc(-c4ccccc4)o3)C(=N)N21	1	18	-8	1	2	1
O=C(CCN1C(=O)/C(=C/c2ccccc2Cl)SC1=S)Nc1ccccn1	1	65*	-40	-13	-8	4
NC(=O)CSc1ncc(-c2ccccc2)[nH]1	1	7	-4	-2	0	1
COc1nc2ccccc2nc1CCC(=O)O	0	17	-13	-3	0	1
Cc1ccc2nc(SCc3nc4c(cnn4-c4ccccc4)c(=O)[nH]3)[nH]c2c1	12	90*	80*	39*	-22	8
O=C(Nc1ccccc1)c1ccc[n+](Cc2ccc([N+](=O)[O-])cc2)c1	-1	63*	-11	-8	2	1
CNC(=O)c1nc(C)n(-c2ccc([N+](=O)[O-])cc2)n1	0	46	1	-8	1	0
CCOC(=O)N1CCN(C2CCCN(C(=O)c3ccccc3N(C)C)C2)CC1 (stereo unspecified)	-1	19	-12	-12	0	1
O=C(O)c1cnn2c(C(F)(F)F)cc(-c3ccco3)nc12	0	49*	-4	1	0	0
COc1ccc(-c2nn(-c3ccccc3)cc2C2CC(c3cccs3)=NN2C(=O)CCCC(=O)O)cc1 (stereo unspecified)	8	9	0	4	-12	7
COC(=O)c1sccc1NC(=O)c1ccc(C)o1	-2	21	-19	-5	0	-1
Cc1ccc(-c2c(C(=O)N/N=C/c3ccc(OC(C)C)cc3)nnn2-c2nonc2N)cc1	30*	47	-14	-30	3	37*
Cc1ccc([C@@H]2CC=C(C(=O)O)[C@H](c3ccc(Cl)cc3)N2S(=O)(=O)c2ccccc2C)cc1	-1	49*	33	-6	-8	2
COc1ccc(C)cc1Nc1n[n+](-c2ccccc2)c(-c2ccc(N(C)C)cc2)s1	2	28	0	17	-5	1

Source: PubChem
